Experimental data taken from ChEMBL document CHEMBL4219124, “Alleviating CYP and hERG liabilities by structure optimization of dihydrofuran-fused tricyclic benzo[d]imidazole series - Potent, selective and orally efficacious microsomal prostaglandin E synthase-1 (mPGES-1) inhibitors: Part-2” (Bioorg Med Chem Lett, 2018).

Assays:
[1] = test system: CHO; test: Inhibition of rat mPGES1 expressed in CHO cells assessed as reduction in PGE2 production at 10 uM using PGH2 as substrate incubated for 10 mins followed by substrate addition measured for 1 min relative to control; type: cell-based
In short: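 Rodent enzyme protocol run as for the human and guinea pig mPGES-1 enzyme assays; single-concentration percent inhibition.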

[2] = Apparent passive permeability of the compound by PAMPA; type: ADME
In short: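 Passive permeability by PAMPA, using a 2% lecithin in dodecane membrane. Run in triplicate.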

[3] = test system: Prostaglandin F synthase (Homo sapiens); test: Inhibition of human PGF synthase assessed as decrease in PGF2alpha production at 10 uM relative to control
[4] = Protein binding in guinea pig plasma at 10 uM after 5 hrs by equilibrium dialysis based LC-MS/MS analysis; type: ADME, cell-free, Cavia porcellus; settings: read-out: PPB (converted)
In short: (§1)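 Equilibrium dialysis at 10 μM compound; result expressed as percent bound.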

[5] = Protein binding in dog plasma at 10 uM after 5 hrs by equilibrium dialysis based LC-MS/MS analysis; type: ADME, cell-free, Canis lupus familiaris; settings: read-out: PPB (converted); in short: as §1
[6] = Inhibition of human U937 cells-derived COX1 assessed as decrease in PGE2 production at 10 uM using arachidonic acid as substrate preincubated for 15 mins prior to substrate addition for 5 mins relative to control; settings: COX1 derived from U937 cells, probe arachidonic acid
In short: (§2)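 Selectivity panel against other prostanoid-pathway enzymes. % inhibition values are means of at least two experiments, each in duplicate.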

[7] = Ratio of drug uptake in brain to plasma of Sprague-Dawley rat at 10 mg/kg, po; type: ADME, organism-based; settings: read-out: BPR
[8] = Inhibition of recombinant human COX2 assessed as decrease in PGE2 production at 10 uM using arachidonic acid as substrate preincubated for 15 mins prior to substrate addition for 5 mins relative to control; settings: recombinant COX2, probe arachidonic acid
[9] = biological target: CYP2C19 (Homo sapiens, UniProt P33261); test: Inhibition of CYP2C19 in human liver microsomes at 10 uM after 40 mins in presence of NADPH by LC-MS/MS analysis; type: ADME
In short: (§3)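 Percent inhibition of each CYP isoform by test compound at 10 µM, compared with a no-inhibitor control. Run in triplicate.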

[10] = Clearance in Sprague-Dawley rat at 1 mg/kg, iv; type: ADME, organism-based; settings: in vivo
In short: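 Intravenous dose of 1 mg/kg; clearance and Vz derived from the i.v. arm. Rat (male Sprague-Dawley) vehicle 20% NMP + 20% ethanol + 60% PEG 200, mean ± SD (n = 3). Dog vehicle 20% NMP + 20% EtOH + 10% PG + 50% PEG 200:water (3:2). Monkey vehicle 10% NMP + 10% ethanol + 10% PEG + 70% PEG200:water (3:2).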

[11] = Inhibition of mPGES1 in guinea pig whole blood assessed as reduction in LPS-induced PGE2 production measured after 20 to 24 hrs; settings: Cavia porcellus
In short: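 Guinea pig whole blood stimulated with LPS. […] At least two experiments, each in duplicate.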

[12] = Metabolic stability in guinea pig liver microsomes assessed as parent compound remaining at 1 uM after 60 mins in presence of NADPH by LC-MS/MS analysis; type: ADME, Cavia porcellus, microsome; settings: read-out: Stability
In short: (§4)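 Compound incubated 60 min at 37 °C with human, rat or guinea pig liver microsomes; percent parent remaining, triplicates.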

[13] = Tmax in Dunkin-Hartley guinea pig at 10 mg/kg, po; type: ADME, organism-based, Cavia porcellus; settings: in vivo
In short: (§5)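 Tmax from oral 10 mg/kg dosing. Rat: male Sprague-Dawley, 0.5% MC suspension, n = 3. Guinea pig: 20% NMP + 0.5% MC suspension, n = 3. Dog and monkey: 2.5 μL/mL Tween 80 + 0.5% MC suspension.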

[14] = biological target: Prostaglandin F synthase (Homo sapiens); test: Inhibition of human PGF synthase assessed as decrease in PGF2alpha production
[15] = AUC (0 to 24 hrs) in Dunkin-Hartley guinea pig at 10 mg/kg, po; type: ADME, organism-based, Cavia porcellus; set-up: time < 24 hr, dose 10 mg/kg, route oral; settings: in vivo
In short: (§6)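 Single oral dose of 10 mg/kg. Cmax and AUC0-24 taken from the oral arm. Rat: male Sprague-Dawley, dosed in 0.5% methylcellulose suspension, mean ± SD (n = 3). Guinea pig: 20% NMP + 0.5% MC suspension, mean ± SD (n = 3). Dog and cynomolgus monkey: 2.5 μL/mL Tween 80 + 0.5 (w/v) MC suspension.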

[16] = Protein binding in human plasma at 10 uM after 5 hrs by equilibrium dialysis based LC-MS/MS analysis; type: ADME, cell-free; settings: read-out: PPB (converted); in short: as §1
[17] = biological target: T1, CYP1A2 (Homo sapiens, UniProt P05177); test: Inhibition of CYP1A2 in human liver microsomes at 10 uM after 20 mins in presence of NADPH by LC-MS/MS analysis; type: ADME; in short: as §3
T1 sequence (P05177 whole entry): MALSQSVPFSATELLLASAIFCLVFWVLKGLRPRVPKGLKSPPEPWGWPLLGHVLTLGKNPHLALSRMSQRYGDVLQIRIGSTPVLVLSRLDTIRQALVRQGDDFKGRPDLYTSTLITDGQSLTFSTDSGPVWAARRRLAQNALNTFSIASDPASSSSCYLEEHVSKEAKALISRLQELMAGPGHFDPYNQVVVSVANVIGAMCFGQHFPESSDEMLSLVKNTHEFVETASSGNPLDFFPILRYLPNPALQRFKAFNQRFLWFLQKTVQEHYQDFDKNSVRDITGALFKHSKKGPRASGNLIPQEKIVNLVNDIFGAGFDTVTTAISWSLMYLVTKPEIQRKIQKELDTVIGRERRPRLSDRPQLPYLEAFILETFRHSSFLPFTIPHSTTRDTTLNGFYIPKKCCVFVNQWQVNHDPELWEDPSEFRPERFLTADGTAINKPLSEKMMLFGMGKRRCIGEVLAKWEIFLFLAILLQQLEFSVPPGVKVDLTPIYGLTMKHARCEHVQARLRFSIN

[18] = Tmax in cynomolgus monkey at 10 mg/kg, po; type: ADME, organism-based, Macaca fascicularis; settings: in vivo; in short: as §5
[19] = Metabolic stability in rat liver microsomes assessed as parent compound remaining at 1 uM after 60 mins in presence of NADPH by LC-MS/MS analysis; type: ADME, microsome; settings: read-out: Stability; in short: as §4
[20] = Cmax in cynomolgus monkey at 10 mg/kg, po; type: ADME, organism-based, Macaca fascicularis; set-up: dose 10 mg/kg, route oral; settings: in vivo; in short: as §6
[21] = biological target: T2, Prostaglandin E synthase 3 (Homo sapiens) (UniProt Q15185); test: Inhibition of cPGES in human U937 cells assessed as decrease in PGE2 production at 10 uM using arachidonic acid as substrate relative to control; type: cell-based; in short: as §2
T2 sequence (whole entry): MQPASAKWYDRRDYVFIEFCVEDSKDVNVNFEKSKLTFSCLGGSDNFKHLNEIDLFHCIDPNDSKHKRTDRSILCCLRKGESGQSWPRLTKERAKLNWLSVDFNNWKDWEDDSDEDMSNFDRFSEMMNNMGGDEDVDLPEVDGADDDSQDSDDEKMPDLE

CYP2C19, sequence (P33261 whole entry, canonical isoform): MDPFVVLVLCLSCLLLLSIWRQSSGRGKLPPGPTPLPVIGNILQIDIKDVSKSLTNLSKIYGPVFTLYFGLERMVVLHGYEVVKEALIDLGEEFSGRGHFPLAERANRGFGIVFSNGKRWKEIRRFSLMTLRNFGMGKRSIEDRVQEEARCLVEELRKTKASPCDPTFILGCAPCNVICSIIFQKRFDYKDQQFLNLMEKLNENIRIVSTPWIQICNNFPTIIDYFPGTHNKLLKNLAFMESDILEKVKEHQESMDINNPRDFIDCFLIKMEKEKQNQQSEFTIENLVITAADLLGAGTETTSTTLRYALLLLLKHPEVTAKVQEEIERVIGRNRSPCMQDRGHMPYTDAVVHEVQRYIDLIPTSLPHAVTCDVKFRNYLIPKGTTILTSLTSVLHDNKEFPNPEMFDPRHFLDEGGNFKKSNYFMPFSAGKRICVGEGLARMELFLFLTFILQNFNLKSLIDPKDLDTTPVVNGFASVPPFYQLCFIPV

| Structure (SMILES) | inhibition [1] [%] | Papp [2] [×10⁻⁶ cm/s] | inhibition [3] [%] | fraction unbound at 5 h, 10 µM [4] | fraction unbound at 5 h, 10 µM [5] | inhibition at 5 min, 10 µM [6] [%] | Kp [7] | inhibition at 5 min, 10 µM [8] [%] | inhibition at 40 min, 10 µM [9] [%] | clearance [10] [mL/min/kg] | IC50 [11] [nM] | remaining at 1 h, 1 µM [12] [%] | Tmax [13] [h] | IC50 [14] [nM] | AUC(0-t) at 24 h [15] [ng·h/mL] | fraction unbound at 5 h, 10 µM [16] | inhibition at 20 min, 10 µM [17] [%] | Tmax [18] [h] | remaining at 1 h, 1 µM [19] [%] | inhibition [21] [%] | further results |
| --- | --- | --- | --- | --- | --- | --- | --- | --- | --- | --- | --- | --- | --- | --- | --- | --- | --- | --- | --- | --- | --- |
| CC1(C)Cc2c(c(C(=O)Nc3ccc(F)c(C(F)(F)F)c3)cc3nc(Nc4c(F)cccc4Cl)[nH]c23)O1 | 10.5 | 0.33 | 100 | 0.0136 | 0.009 | 8.27 | 0.18 | 23.1 | 55 | 11.2 | 465 | 100 | 2 | 2320 | 4120 | 0.0054 | -6 | 24 | 91 | 0 | Cmax [20]: 680 ng/mL |
| CC1(C)Cc2c(c(C(=O)Nc3cc(C(F)(F)F)ccc3F)cc3nc(Nc4c(F)cccc4Cl)[nH]c23)O1 | 11.7 | 0.62 | 99.2 | 0.0035 |  | 14.7 |  | 28.7 | 33 |  | 204 | 79 |  | 2470 |  | 0.0004 | 22 |  | 96 | 4.2 |  |
| Cc1cccc(Cl)c1Nc1nc2cc(C(=O)Nc3cc(C(F)(F)F)ccc3F)c3c(c2[nH]1)CC(C)(C)O3 | 0 | 1.34 | 17.9 | 0.0004 | 0.003 | 14.6 | 0.04 | 31 | 16 | 8.2 | 340 | 46 | 1 |  | 408 | 0.0003 | 24 | 12 | 97 | 21.1 | Cmax [20]: 499 ng/mL |
| Cn1c(Nc2c(F)cccc2Cl)nc2cc(C(=O)Nc3cccc(C(F)(F)F)c3)c3c(c21)CC(C)(C)O3 | 3.4 |  | 61.4 | 0.0028 |  | 19.7 |  | 6.5 | 36 |  | 188 | 51 |  | 3180 |  | 0.0029 | 5 |  | 89 | 24 |  |
| CC1(C)Cc2c(c(C(=O)Nc3ccc(C(F)(F)F)cn3)cc3nc(Nc4c(Cl)cccc4Cl)[nH]c23)O1 | 7.1 | 0.63 | 15.4 | 0.0016 | 0.008 | 7.8 | 0.16 | 35.9 | 15 | 16.2 | 259 | 71 | 12 |  | 639 | 0.0004 | 4 | 6 | 88 | 0 | Cmax [20]: 323 ng/mL |
| Cc1cccc(Cl)c1Nc1nc2cc(C(=O)Nc3cc(C(F)F)ccc3F)c3c(c2[nH]1)CC(C)(C)O3 | 0.7 |  |  | 0.0158 |  | 38.2 |  | 43.2 | 14 |  | 222 | 60 |  |  |  | 0.0008 | 28 |  | 87 | 11 |  |
